IC50 data for 68 compounds are collected here from ChEMBL document CHEMBL4304759, “Identifying Novel Anti-Osteoporosis Leads with a Chemotype-Assembly Approach” (J Med Chem, 2019).

The assay has as its system BMDM. The assay is described as follows: Anti-osteoporosis activity in C57BL/6 mouse bone marrow macrophages assessed as inhibition of M-CSF/RANKL-induced osteoclast differentiation supplemented with fresh medium containing compounds every 2 days for 5 measured post-last dose by TRAP staining based assay. The format is functional, cell-based. As to conditions: C57BL/6, BMDM, 5 days. A digest of the protocol: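 Mouse (C57BL/6, 6-week) BMMs were plated at 6×10³ cells/well with M-CSF 30 ng/mL overnight, then given complete α-MEM with M-CSF and GST-rRANKL 100 ng/mL plus compound at varied concentrations, refreshed every 2 days. At day 5 cells were fixed in 4% paraformaldehyde and TRAcP-stained; TRAcP+ cells with >3 nuclei were counted.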

The IC50 is the concentration that inhibits the measured activity by half.

For the compound `O=C(Cn1cc(-c2ccc([N+](=O)[O-])cc2)nn1)Nc1nccs1`, the IC50 was 1040 nM. In the case of `Nc1cccc(-c2cn(CC(=O)Nc3nccs3)nn2)c1` it was 1270 nM; in that of `CC(C)Oc1ccccc1C(=O)Nc1nccs1`, 12600 nM; in that of `Nc1cccc(-c2cn(CC(=O)Nc3nc4ccccc4s3)nn2)c1`, 1110 nM.

In the case of `COc1cccc(OC)c1C(=O)Nc1nc(C)c(C(C)=O)s1`, the IC50 was 2140 nM. For `N#Cc1ccc(-c2cn(CC(=O)Nc3nccs3)nn2)cc1`, the IC50 turned out to be 270 nM. `COC(=O)c1ccc(-c2cn(CC(=O)Nc3nc(C)cs3)nn2)cc1`: the IC50 is over 30000 nM. On to `Cc1csc(NC(=O)Cn2cc(-c3ccncc3)nn2)n1`, for which the concentration for half-maximal inhibition (IC50) was found to be 100 nM.

Turning to `Cc1cnc(NC(=O)c2ccc3c(c2)OCO3)s1`, the half-inhibitory concentration (IC50) is over 30000 nM. As to `O=C(Cn1cc(-c2ccccc2Cl)nn1)Nc1nc2ccccc2s1`, the IC50 is over 30000 nM. Then `COc1ccc(-c2cn(CC(=O)Nc3cc(C)on3)nn2)cc1`, with over 30000 nM; and `C#Cc1ccc(-c2cn(CC(=O)Nc3nccs3)nn2)cc1`, with over 30000 nM; and `N#Cc1ccc(-c2cn(CC(=O)Nc3nc4ccccc4s3)nn2)cc1`, with over 30000 nM.

For `COc1cccc(-c2cn(-c3ccc(C(F)(F)F)cc3)nc2C(=O)N2CCc3ccccc3C2)c1`, the IC50 is over 30000 nM. In the case of `CCOC(=O)c1sc(NC(=O)Cn2cc(-c3cccs3)nn2)nc1C` it was 20 nM; in that of `CCCn1c(=O)c(C(=O)Nc2nccs2)c(O)c2ccccc21`, 3980 nM. For `O=C(Cn1cc(-c2cccs2)nn1)Nc1nc2ccccc2s1`, the IC50 amounted to 21400 nM. Then `O=C(Cn1cc(-c2ccc(Cl)cc2)nn1)Nc1nccs1`, with 1100 nM; and `Cc1csc(NC(=O)Cn2cc(-c3ccc(F)cc3)nn2)n1`, with 250 nM. In the case of `O=C(Cn1cc(-c2ccc([N+](=O)[O-])cc2)nn1)Nc1nc2ccccc2s1`, the concentration for half-maximal inhibition (IC50) stood at 3280 nM. Take `COC(=O)c1ccc(-c2cn(CC(=O)Nc3nc4ccccc4s3)nn2)cc1`: the IC50 is over 30000 nM.

Consider `Cc1cc(NC(=O)Cn2cc(-c3ccc(Cl)cc3)nn2)no1`, for which the concentration for half-maximal inhibition (IC50) amounted to 1910 nM. Take `Cc1csc(NC(=O)Cn2cc(-c3ccc(C(=O)O)cc3)nn2)n1`: the IC50 was over 30000 nM. `O=C(Cn1cc(-c2cccc(Cl)c2)nn1)Nc1nccs1`: the IC50 was over 30000 nM.

For `Cc1csc(NC(=O)Cn2cc(-c3cccc(N)c3)nn2)n1`, the half-inhibitory concentration (IC50) came to 250 nM. Turning to `O=C(Cn1cc(-c2ccc(F)cc2)nn1)Nc1nc2ccccc2s1`, the IC50 was over 30000 nM.

Regarding `CCOC(=O)c1sc(NC(=O)Cn2cc(-c3ccc(OC)cc3)nn2)nc1C`, the IC50 was determined as 2330 nM.

For `Cc1csc(NC(=O)Cn2cc(-c3cccs3)nn2)n1`, the IC50 was 40 nM. In the case of `N#Cc1ccc(C(=O)Nc2nccs2)cc1` it was over 30000 nM; in that of `Cc1nc(NC(=O)/C=C/c2ccc3c(c2)OCO3)sc1C`, 8110 nM; in that of `COc1ccc(-c2cn(CC(=O)Nc3nccs3)nn2)cc1`, 510 nM. In the case of `O=C(C1=C(O)C(=O)N(CCCn2ccnc2)[C@@H]1c1cccc(O)c1)c1ccc2c(c1)OCCO2` it was 2700 nM; in that of `COc1ccc(-c2cn(CC(=O)Nc3nc(C)cs3)nn2)cc1`, 3890 nM; in that of `COc1cccc(-c2cn(-c3ccc(C(F)(F)F)cc3)nc2C(=O)NC2CCCCC2)c1`, over 30000 nM. For `Cc1cc(NC(=O)Cn2cc(-c3cccs3)nn2)no1`, the IC50 is over 30000 nM. As to `Cc1cc(NC(=O)Cn2cc(-c3cccc(Cl)c3)nn2)no1`, the half-inhibitory concentration (IC50) was over 30000 nM.

Consider `O=C(c1cc2ccccc2s1)N1CCOCC1`, for which the concentration for half-maximal inhibition (IC50) came to 3150 nM. Consider `O=C(Cn1cc(-c2ccncc2)nn1)Nc1nc2ccccc2s1`, for which the IC50 is 50 nM.

With `CCOC(=O)c1sc(NC(=O)Cn2cc(-c3ccc([N+](=O)[O-])cc3)nn2)nc1C`, the IC50 worked out at 1840 nM. In the case of `CCOC(=O)c1sc(NC(=O)Cn2cc(-c3ccc(Cl)cc3)nn2)nc1C` it was 180 nM.

With `Cc1csc(NC(=O)Cn2cc(-c3ccc(Cl)cc3)nn2)n1`, the half-inhibitory concentration (IC50) turned out to be 520 nM. In the case of `CCCN1C(=O)c2ccc(C(=O)Nc3nccs3)cc2C1=O` it was 10000 nM; in that of `COc1cccc(-c2cn(-c3ccc(C(F)(F)F)cc3)nc2C(=O)NCCCN(C)C)c1`, over 30000 nM; in that of `O=C(NCc1ccco1)c1cc2ccccc2c(=O)o1`, 4240 nM. As to `O=C(Cn1cc(-c2cccs2)nn1)Nc1nccs1`, the IC50 was over 30000 nM. Then `Cc1cc(NC(=O)Cn2cc(-c3ccncc3)nn2)no1`, with 430 nM; and `Cc1cc(NC(=O)Cn2cc(-c3ccc(F)cc3)nn2)no1`, with over 30000 nM. In the case of `Cc1cc(NC(=O)Cn2cc(-c3ccc([N+](=O)[O-])cc3)nn2)no1` it was 1220 nM; in that of `O=C(Nc1nc2ccccc2s1)c1cc2ccccc2c(=O)o1`, 5130 nM. For `O=C(Cn1cc(-c2ccc(F)cc2)nn1)Nc1nccs1`, the IC50 came to 190 nM.

In the case of `COc1ccc(-c2cn(CC(=O)Nc3nc4ccccc4s3)nn2)cc1`, the IC50 was 1330 nM. Then `CCOC(=O)c1ccccc1SCC(=O)Nc1nccs1`, with 3980 nM. In the case of `Cc1ccc(-c2csc(NCc3ccc(C)o3)n2)cc1` it was 1190 nM; in that of `Cc1csc(NC(=O)Cn2cc(-c3ccccc3Cl)nn2)n1`, 1240 nM; in that of `COC(=O)c1ccc(-c2cn(CC(=O)Nc3cc(C)on3)nn2)cc1`, over 30000 nM. On to `Cc1ccc(-c2csc(NC(=O)c3ccc(C)o3)n2)cc1`, for which the concentration for half-maximal inhibition (IC50) worked out at 4030 nM. Then `C#Cc1ccc(-c2cn(CC(=O)Nc3cc(C)on3)nn2)cc1`, with over 30000 nM; and `CCOC(=O)c1sc(NC(=O)Cn2cc(-c3ccc(F)cc3)nn2)nc1C`, with 660 nM.

With `CCOC(=O)c1sc(NC(=O)Cn2cc(-c3ccccc3Cl)nn2)nc1C`, the IC50 was 130 nM. In the case of `O=C(Cn1cc(-c2ccc(Cl)cc2)nn1)Nc1nc2ccccc2s1` it was 130 nM.

Consider `COc1cccc(-c2cn(-c3ccc(C(F)(F)F)cc3)nc2C(=O)N2CCN(c3ncccn3)CC2)c1`, for which the IC50 is over 30000 nM. Consider `CCOC(=O)c1sc(NC(=O)Cn2cc(-c3ccc(C#N)cc3)nn2)nc1C`, for which the IC50 worked out at 310 nM.

Regarding `CCOC(=O)c1sc(NC(=O)Cn2cc(-c3ccncc3)nn2)nc1C`, the half-inhibitory concentration (IC50) was 120 nM. In the case of `Cc1cc(NC(=O)Cn2cc(-c3ccccc3Cl)nn2)no1` it was over 30000 nM; in that of `O=C(Cn1cc(-c2ccccc2Cl)nn1)Nc1nccs1`, 60 nM; in that of `CCOc1cc(C(=O)Nc2nccs2)cc(OCC)c1OCC`, 6750 nM.

For `Cc1csc(NC(=O)Cn2cc(-c3ccc([N+](=O)[O-])cc3)nn2)n1`, the IC50 was 190 nM. In the case of `Cc1cc(NC(=O)Cn2cc(-c3ccc(C#N)cc3)nn2)no1`, the IC50 turned out to be 9320 nM.
